In publication PMC8861424 (Molecular Therapy Oncolytics, 2022):

Experiments:
Primary HUVECs [1] = assay: HUVEC proliferation without VEGF165; type: cell-based; details: Homo sapiens, 72 h, read-out: IC50, cell proliferation
Summary of the method: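 HUVECs grown in F-12 with 10% FBS, 18 U/mL heparin and 30 μg/mL ECGS. Seeded at 10,000 cells/well in triplicate and left to adhere overnight, then starved 24 h in 0.1% FBS. Test compound at 0.8, 3, 11.8, 46.8 and […] in 0.1% FBS, with no VEGF165 added. MTS absorbance read at 490 nm after 72 h. IC50 = concentration halving absorbance versus control.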

786-O = assay: Cancer cell proliferation assay; type: cell-based; details: Homo sapiens, 786-0, 72 h, read-out: IC50, cell proliferation
[2] = test system: VEGF165-induced Primary HUVECs; assay: VEGF165-induced HUVEC proliferation; type: cell-based; details: Homo sapiens, 72 h, read-out: IC50, cell proliferation
MV-4-11 = assay: Cancer cell proliferation assay; type: cell-based; details: Homo sapiens, MV4-11, 72 h, read-out: IC50, cell proliferation
[3] = Body weight and tolerability in xenograft mice; type: in vivo, mouse
A375 = assay: Cancer cell proliferation assay; type: cell-based; details: Homo sapiens, A-375, 72 h, read-out: IC50, cell proliferation
BxPC-3 = assay: Cancer cell proliferation assay; type: cell-based; details: Homo sapiens, BXPC-3, 72 h, read-out: IC50, cell proliferation
[4] = test system: microvessel density (CD31); assay: Microvessel density by CD31 immunofluorescent staining in xenograft models; type: in vivo, mouse; details: for microvessel density (MVD), CD31 staining: mouse xenograft models
Summary of the method: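 Xenograft tumor paraffin sections (8 μm) rehydrated and treated 30 min in Tris/EDTA, then blocked with PBS/0.3% Triton X. Primary rabbit anti-mouse CD31 (1:100) at 4°C overnight. Secondary Alexa Fluor 488 goat anti-rabbit IgG (1:50) for 2 h. MVD quantified from fluorescence images: five slides, four ×200 fields each.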

[5] = test system: VEGF165-induced HUVEC cell lines; assay: VEGF165-induced HUVEC proliferation; type: cell-based; details: Homo sapiens, 72 h, read-out: IC50, cell proliferation
HCT-116 = assay: Cancer cell proliferation assay; type: cell-based; details: Homo sapiens, HCT-116, 72 h, read-out: IC50, cell proliferation
A549 = assay: Cancer cell proliferation assay; type: cell-based; details: Homo sapiens, A549, 72 h, read-out: IC50, cell proliferation
HT-29 = assay: Cancer cell proliferation assay; type: cell-based; details: Homo sapiens, HT-29, 72 h, read-out: IC50, cell proliferation
HT-29 xenograft tumors = assay: Mouse xenograft tumor growth; type: in vivo; details: HT-29-cell-derived xenograft models; oral
Summary of the method: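 Two-step HT-29 xenograft in BALB/c nude mice. First, 5 × 10⁶ cells injected subcutaneously and grown to 100–300 mm³. Tumors then excised, minced into 1 mm³ pieces and implanted in the flank of new mice, then grown to 100–300 mm³. […] Oral dosing for 3–4 weeks. Percent tumor growth inhibition calculated. Study repeated once.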

[6] = test system: KDR phosphorylation of HUVECs; assay: VEGF-induced KDR phosphorylation of HUVECs; type: cell-based, human; details: Figure S1
[7] = compared with other TKIs; cited from earlier work
KDR, FLT3, and C-Kit = assay: KINOMEscan IC50 compared with sunitinib; type: binding, human
C-Kit = C-Kit (Homo sapiens, UniProt P10721); assay: KINOMEscan competition kinase binding assay
Chain of C-Kit (P10721 26-976): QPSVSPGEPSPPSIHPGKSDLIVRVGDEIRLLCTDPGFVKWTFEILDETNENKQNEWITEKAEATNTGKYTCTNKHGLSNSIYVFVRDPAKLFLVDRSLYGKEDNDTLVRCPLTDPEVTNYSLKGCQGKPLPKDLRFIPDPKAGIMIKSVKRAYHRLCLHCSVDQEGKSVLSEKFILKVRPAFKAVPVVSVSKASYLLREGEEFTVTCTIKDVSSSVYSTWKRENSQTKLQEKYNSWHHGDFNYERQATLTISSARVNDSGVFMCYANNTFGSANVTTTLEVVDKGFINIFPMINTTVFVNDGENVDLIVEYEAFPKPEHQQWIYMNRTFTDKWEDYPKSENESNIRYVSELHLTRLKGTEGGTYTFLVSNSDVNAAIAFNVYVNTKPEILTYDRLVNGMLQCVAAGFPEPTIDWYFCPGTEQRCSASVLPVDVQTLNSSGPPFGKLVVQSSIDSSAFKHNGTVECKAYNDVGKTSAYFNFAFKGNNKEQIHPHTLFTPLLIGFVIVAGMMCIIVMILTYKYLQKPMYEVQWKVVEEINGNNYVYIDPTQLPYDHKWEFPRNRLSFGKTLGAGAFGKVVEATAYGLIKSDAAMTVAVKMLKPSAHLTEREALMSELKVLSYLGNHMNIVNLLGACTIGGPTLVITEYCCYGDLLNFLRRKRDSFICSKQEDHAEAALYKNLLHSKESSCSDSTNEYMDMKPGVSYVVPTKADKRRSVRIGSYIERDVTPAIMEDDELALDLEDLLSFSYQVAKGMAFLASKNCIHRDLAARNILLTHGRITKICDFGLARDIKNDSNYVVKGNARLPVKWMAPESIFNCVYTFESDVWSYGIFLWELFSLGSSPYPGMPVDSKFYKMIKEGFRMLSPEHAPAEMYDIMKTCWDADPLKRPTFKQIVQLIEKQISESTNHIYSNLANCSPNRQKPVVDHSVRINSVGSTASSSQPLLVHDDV

Primary HUVECs [8] = assay: In vitro HUVEC tube formation assay; type: cell-based, human; details: at both 50 and 100 nM; VEGF165 30 ng/mL, 3 h
CNV lesions = details: laser-induced CNV rat model; oral administration; cited from earlier work
A549 xenograft tumors = assay: Mouse xenograft tumor growth; type: in vivo; details: dose-dependent (abstract only)
FLT3 = FLT3 (Homo sapiens, UniProt P36888); assay: KINOMEscan competition kinase binding assay
Chain of FLT3 (P36888 27-993): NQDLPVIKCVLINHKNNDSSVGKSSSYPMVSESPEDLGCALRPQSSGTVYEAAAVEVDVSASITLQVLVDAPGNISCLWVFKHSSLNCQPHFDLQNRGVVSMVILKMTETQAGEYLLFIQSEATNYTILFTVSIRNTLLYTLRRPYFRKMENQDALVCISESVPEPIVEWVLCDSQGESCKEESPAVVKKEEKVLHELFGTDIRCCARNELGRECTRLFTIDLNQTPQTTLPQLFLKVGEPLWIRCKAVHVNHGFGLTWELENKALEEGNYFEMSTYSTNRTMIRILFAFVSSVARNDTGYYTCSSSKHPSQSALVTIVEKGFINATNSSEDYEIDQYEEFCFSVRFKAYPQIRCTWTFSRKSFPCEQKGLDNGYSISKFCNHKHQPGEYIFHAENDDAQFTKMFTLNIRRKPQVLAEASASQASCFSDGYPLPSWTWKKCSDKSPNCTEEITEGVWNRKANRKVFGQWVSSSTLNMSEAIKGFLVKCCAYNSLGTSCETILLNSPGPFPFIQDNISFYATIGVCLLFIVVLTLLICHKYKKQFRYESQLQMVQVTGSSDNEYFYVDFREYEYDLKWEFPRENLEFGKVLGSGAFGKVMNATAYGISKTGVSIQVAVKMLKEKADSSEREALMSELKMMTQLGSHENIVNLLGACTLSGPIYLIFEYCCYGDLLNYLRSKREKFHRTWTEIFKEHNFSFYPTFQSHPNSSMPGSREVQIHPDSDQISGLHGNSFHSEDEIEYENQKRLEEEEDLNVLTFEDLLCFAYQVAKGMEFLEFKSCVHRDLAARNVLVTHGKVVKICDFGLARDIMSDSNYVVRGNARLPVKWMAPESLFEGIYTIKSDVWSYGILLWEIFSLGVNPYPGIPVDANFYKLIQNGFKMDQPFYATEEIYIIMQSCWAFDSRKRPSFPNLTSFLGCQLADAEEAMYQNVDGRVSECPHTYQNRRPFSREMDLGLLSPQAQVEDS

PDGFRβ = PDGFRβ (Homo sapiens, UniProt P09619); assay: KINOMEscan competition kinase binding assay
Chain of PDGFRβ (P09619 33-1106): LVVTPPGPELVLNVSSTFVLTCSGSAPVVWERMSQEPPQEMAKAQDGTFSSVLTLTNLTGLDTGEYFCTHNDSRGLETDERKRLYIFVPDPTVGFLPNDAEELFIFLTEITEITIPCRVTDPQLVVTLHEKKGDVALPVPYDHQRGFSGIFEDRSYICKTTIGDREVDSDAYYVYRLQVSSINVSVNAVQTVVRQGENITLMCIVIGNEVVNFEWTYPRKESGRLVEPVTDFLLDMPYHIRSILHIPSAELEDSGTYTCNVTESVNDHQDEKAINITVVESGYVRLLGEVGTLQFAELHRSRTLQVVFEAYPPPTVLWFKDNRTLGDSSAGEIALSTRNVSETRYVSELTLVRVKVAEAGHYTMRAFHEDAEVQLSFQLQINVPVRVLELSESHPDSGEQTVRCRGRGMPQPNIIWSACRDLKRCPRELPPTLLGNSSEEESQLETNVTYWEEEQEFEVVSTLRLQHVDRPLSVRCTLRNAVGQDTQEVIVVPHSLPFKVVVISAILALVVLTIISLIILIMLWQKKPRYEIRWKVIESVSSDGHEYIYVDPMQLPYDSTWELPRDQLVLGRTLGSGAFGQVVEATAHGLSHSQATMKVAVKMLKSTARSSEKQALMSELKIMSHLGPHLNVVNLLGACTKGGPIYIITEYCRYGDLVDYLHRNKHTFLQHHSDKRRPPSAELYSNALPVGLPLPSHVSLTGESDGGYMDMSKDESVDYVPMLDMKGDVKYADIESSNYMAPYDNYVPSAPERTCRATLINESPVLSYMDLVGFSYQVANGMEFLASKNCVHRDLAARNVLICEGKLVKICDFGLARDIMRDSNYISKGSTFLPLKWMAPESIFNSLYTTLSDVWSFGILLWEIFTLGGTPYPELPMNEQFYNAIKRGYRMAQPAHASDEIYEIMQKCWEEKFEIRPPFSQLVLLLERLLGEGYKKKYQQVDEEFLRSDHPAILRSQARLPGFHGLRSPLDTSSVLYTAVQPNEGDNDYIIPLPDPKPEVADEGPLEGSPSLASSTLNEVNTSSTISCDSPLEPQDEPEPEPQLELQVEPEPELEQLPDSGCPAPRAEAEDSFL

MV-4-11 xenograft tumors = assay: Mouse xenograft tumor growth; type: in vivo; details: oral
Summary of the method: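 Male athymic BALB/c nude mice, 6 weeks old, injected subcutaneously with 5 × 10⁶ MV-4-11 cells in the flank next to the right forelimb. […] Oral dosing at various doses for 3–4 weeks. Percent tumor growth inhibition calculated. Study repeated twice. Mean ± SD; ANOVA/t test.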

[9] = test system: choroidal neovascularization; assay: Matrigel-induced choroidal neovascularization model; type: in vivo; details: rat, days 10-20 after Matrigel injection, n = 6
Summary of the method: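 Rats anesthetized with ketamine (40 mg/kg IP) and xylazine (6 mg/kg IP), then given a subretinal injection of 1.2 μL Matrigel diluted 3:1 with PBS. Test compound at 10 or 30 mg/kg on days 10–20 after injection; controls untreated. Rats perfused with PBS, DiI and 4% paraformaldehyde. Eyes cut in 100 μm serial sections and viewed by confocal microscopy. CNV area = summed section width × thickness. Mean ± SD; ANOVA/t test.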

ABCG2 = details: cited from earlier work

Structure (SMILES)	IC50 (Primary HUVECs [1])	IC50 (786-O)	IC50 [2]	IC50 (MV-4-11)	IC50 (A375)	IC50 (BxPC-3)	microvessel density (MVD), CD31 staining [4]	IC50 [5]	IC50 (HCT-116)	IC50 (A549)	IC50 (HT-29)	also measured
CN[C@@H]1C[C@H]2O[C@@](C)([C@@H]1OC)n1c3ccccc3c3c4c(c5c6ccccc6n2c5c31)C(=O)NC4 [Staurosporine, reference compound]	8.12 nM											
CCN(CC)CCNC(=O)c1c(C)[nH]c(/C=C2\C(=O)Nc3ccc(F)cc32)c1C [Sunitinib, reference compound]		6040 nM	12.6 nM	14.8 nM	2880 nM	4960 nM	significantly inhibited	39.8 nM	2520 nM	4430 nM	4420 nM	body weight loss ([3]; 40 mg/kg qd): severe body weight loss
Cc1[nH]c(/C=C2\C(=O)Nc3ccc(F)cc32)c(C)c1C(=O)N[C@H]1CCN(C(=O)N(C)C)C1 [Vorolanib]	> 2000 nM	> 9000 nM	92.4 nM	140 nM	> 9000 nM	> 9000 nM	suppressed the MVD of the mouse in a dose-dependent manner	64.1 nM	> 9000 nM	> 9000 nM	> 9000 nM	efficacious dose (HT-29 xenograft tumors): 40–160 mg/kg bid; VEGF-induced KDR phosphorylation of HUVECs [6]: inhibited the VEGF-induced KDR phosphorylation of HUVECs; body weight loss / toxicity ([3]; orally administered vorolanib): no obvious body weight loss or other significant toxicity observed; half-life [7]: shorter half-life; tissue accumulation [7]: limited tissue accumulation; IC50 fold lower than those of sunitinib (KDR, FLT3, and C-Kit): 4.7- to 15.4 fold; microvessel density (MVD) inhibitory activity ([4]; high-dose vorolanib 160 mg/kg twice daily [bid]): comparable with sunitinib; IC50 (C-Kit): 0.14 nM; VEGF165-induced tube formation of HUVECs (Primary HUVECs [8]): inhibited the VEGF165-induced tube formation of HUVECs, in vitro, with inhibitory strengths comparable with that of sunitinib; CNV lesions (CNV lesions): could reduce CNV lesions; tumor growth (A549 xenograft tumors): inhibited tumor growth; IC50 (FLT3): 0.63 nM; IC50 (PDGFRβ): 0.13 nM; tumor growth inhibition (MV-4-11 xenograft tumors; 10 mg/kg bid): began to show significant inhibition; tumor regression (MV-4-11 xenograft tumors; 80 mg/kg bid): tumors completely disappeared; CNV area ([9]; 10 mg/kg): 493.58 ± 317.17 × 10^3 μm^2; CNV area ([9]; 30 mg/kg): 357.70 ± 276.97 × 10^3 μm^2; drug efflux function of ABCG2 (ABCG2): inhibition of the drug efflux function of ABCG2
